High-throughput results: PubChem BioAssay, Sanford-Burnham Center for Chemical Genomics
This is a sample that favours compounds with a hit; in the whole collection about 1.5% have one here.
CXCR6 inh: blocks human CXCR6 beta-arrestin recruitment; CHO-K1 PathHunter CXCR6 beta-arrestin, luminescence; O00574; inhibition, % at 20 µM; 360,000 tested, 0.36% active; AID 602244; in the data active = inhibition above about 34%, passing the limit was not always enough;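 also: antagonist mode with CXCL16 agonist at 10 nM final; 0% = 10 nM CXCL16 with DMSO and 100% = unstimulated wells without agonist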
Target sequence (O00574 whole entry, looked up): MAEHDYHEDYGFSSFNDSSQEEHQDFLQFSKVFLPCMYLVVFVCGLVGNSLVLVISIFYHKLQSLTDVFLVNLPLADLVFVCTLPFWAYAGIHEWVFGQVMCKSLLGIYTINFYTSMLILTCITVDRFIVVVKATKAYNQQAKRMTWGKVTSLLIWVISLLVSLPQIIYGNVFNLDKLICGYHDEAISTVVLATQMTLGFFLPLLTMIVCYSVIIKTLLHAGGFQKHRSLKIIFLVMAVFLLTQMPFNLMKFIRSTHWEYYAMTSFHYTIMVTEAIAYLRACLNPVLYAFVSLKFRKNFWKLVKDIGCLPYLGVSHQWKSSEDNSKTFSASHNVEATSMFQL
CCR6 antagonist: CCR6 (human) receptor antagonism | inhibition, % at 20 µM | 340,000 tested, 0.49% active | CHO-K1 CCR6 PathHunter beta-arrestin, luminescence, CCL20-stimulated | AID 493098;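 active = compounds whose inhibition of the agonist-driven luminescence signal at 20 µM reaches about 50%, limit read from the data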;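 also: cells stimulated with CCL20 at 14 nM final; plate controls were DMSO with CCL20 for no effect and DMSO without agonist for full effect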
Target sequence (P51684 whole entry, looked up): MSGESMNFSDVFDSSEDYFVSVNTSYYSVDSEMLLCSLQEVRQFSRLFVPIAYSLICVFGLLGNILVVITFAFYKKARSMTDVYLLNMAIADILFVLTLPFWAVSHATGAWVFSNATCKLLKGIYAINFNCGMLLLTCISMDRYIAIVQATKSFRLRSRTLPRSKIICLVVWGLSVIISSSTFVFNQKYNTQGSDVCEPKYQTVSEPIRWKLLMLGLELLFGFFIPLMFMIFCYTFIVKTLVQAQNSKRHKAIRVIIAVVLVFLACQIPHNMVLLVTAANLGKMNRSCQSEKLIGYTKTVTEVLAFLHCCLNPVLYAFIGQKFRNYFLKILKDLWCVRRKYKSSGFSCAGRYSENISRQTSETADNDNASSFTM
APJ antag: APJ receptor antagonism; CHO-K1 APJ beta-arrestin complementation, luminescence; inhibition, % at 20 µM; 330,000 tested, 0.32% active; AID 2521;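 active = inhibition above about 40% at 20 µM, limit read from the data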;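 also: cells challenged with 10 nM apelin-13 agonist together with compound; plate controls were apelin-13 plus DMSO wells for no effect and DMSO wells lacking apelin-13 for full effect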
APJ ag: activates the human apelin receptor APJ; P35414; CHO-K1 APJ PathHunter beta-arrestin, luminescence; 0% DMSO wells, 100% apelin; activation, % at 20 µM; 330,000 tested, 0.11% active; AID 2520;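 active = activation more than six SD over the plate average, tested at 20 µM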;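 also: 0% = DMSO alone and 100% = apelin-13 at 10 nM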
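Material: engineered CHO-K1 APJ arrestin reporter cells; amount: 1000 CHO-K1 reporter cells seeded per well; incubation: compound stimulation 90 min at 25 °C, detection 60 min; signal: luminescent beta-gal fragment complementation, chemiluminescent substrate; read-out basis: APJ agonist activity; controls: DMSO-only wells as negative, 10 nM Apelin-13 as positive control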
EBI2 block: EBI2 (human) antagonism. EBI2 beta-arrestin recruitment, luminescence, 7a,25-OHC stimulated. inhibition, % at 5 µM. 360,000 tested, 0.81% active. AID 651636; in the data active = inhibition above about 38%;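 also: enzyme fragment complementation signal reports receptor beta-arrestin coupling in cells; 0% = agonist plus DMSO wells and 100% = wells without agonist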
EBI2 antag conf: confirmation of human EBI2 receptor antagonists; inhibition, % at 5 µM; AID 651997; shares compounds with EBI2 block; EBI2 beta-arrestin luminescence, 7a,25-OHC antagonism; 2,400 tested, 29% active;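 active = inhibition of at least 50%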
EBI2 agonist: EBI2 agonism counter-screen; shares compounds with EBI2 block; EBI2-expressing cells, agonist mode, luminescence, 60 min; 0% vehicle, 100% 7α,25-dihydroxycholesterol control; activation, % at 5 µM; 2,400 tested, under 10 active;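 active = activation of at least 50%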
bGal cs: counter-screen for EBI2 antagonists: E. coli beta-galactosidase inhibition; shares compounds with EBI2 block; purified beta-galactosidase, luminescent Galacton Star, 15 min; inhibition, % at 5 µM; 2,400 tested, 1% active;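 active = replicate-average signal at least 3 plate SD below neutral wells, shown as high inhibition, flagging enzyme-inhibiting false positives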;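 also: 0% = DMSO wells with enzyme and 100% = wells lacking enzyme; higher means stronger loss of beta-gal luminescence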
* marks the source's active call; other numbers are inactive results; x = no result given.

SMILES	CXCR6 inh	CCR6 antagonist	APJ antag	APJ ag	EBI2 block	EBI2 antag conf	EBI2 agonist	bGal cs
NC(Cc1ccc(C(F)(F)F)cc1)c1csc(Nc2cc(NCc3ccco3)ncn2)n1 (stereo unspecified)	-10.9	x	x	x	-11.6	x	x	x
O=C(CCCc1nc2ccccc2s1)NC(c1ccccc1)c1ccccc1	-2.5	-7.5	12.7	-4.6	77.5*	38.0	-1.2	-12.2
O=C1C=C(c2ccc3c(c2)oc2ccccc23)C[C@@H](c2ccc3c(c2)OCO3)C1	1.8	17.0	7.5	-5.6	71.1*	63.9*	1.1	-2.8
COc1cc2nc(CN3CCN(S(=O)(=O)c4ccccc4C(F)(F)F)CC3)[nH]c(=O)c2cc1OC	-2.1	9.2	16.1	3.9	63.9*	22.5	0.8	-9.6
OCCCNc1ncnc2c1ncn2[C@H]1CN(C2CCCC2)C[C@@H](CO)O1	5.2	x	x	x	-6.2	x	x	x
O=c1c2ccccc2oc2c1oc1ccccc12	7.4	12.2	x	x	-11.1	x	x	x
COc1ccc(C(=O)Nc2cccc(OC)c2)cc1	-0.7	7.5	-11.0	2.5	10.7	x	x	x
C#CCNc1cc(-c2ccccc2)nc2ncnn12	1.0	-6.8	9.3	-1.6	-10.0	x	x	x
CSc1ccccc1C(=O)C1CCCN(Cc2cnn(-c3ccccc3)c2)C1 (stereo unspecified)	-1.6	3.8	4.7	-3.5	3.0	x	x	x
CC(C)C[C@@H](COCc1ccc([N+](=O)[O-])cc1)N1CCN(C(=O)c2ccc(C(F)(F)F)cc2)CCC1=O	2.9	x	x	x	13.4	x	x	x
Cc1ccc2cc3cc(C(=O)N4CCN(C(=O)c5ccco5)CC4)sc3nc2c1	1.9	-11.8	6.6	-1.5	63.3*	30.2	-1.1	-6.9
COC(=O)CSc1cc(C(=O)c2nccn2C)c2ccccc2n1	-1.2	14.0	3.5	-1.3	3.1	x	x	x
O=C(c1cc2cc(F)ccc2[nH]1)N1CCN(c2cccc(Cl)c2)CC1	-3.4	5.5	19.9	-2.7	60.7*	47.8	-0.8	-0.1
O=C(COc1ccc2ccccc2c1Br)N1CCCCC1	-0.7	4.8	-24.9	3.4	15.0	x	x	x
Cc1ccc(NCC(=O)Nc2cccc(F)c2)cc1S(=O)(=O)N1CCCCCC1	2.9	8.4	-8.1	5.1	-1.1	x	x	x
O=C(/C=C/c1ccc(Cl)cc1)N1CCN(c2ccc([N+](=O)[O-])c(N3CCOCC3)c2)CC1	-4.6	19.1	x	x	96.3*	88.5*	1.2	0.4
Cc1ncc(N=Nc2ccccc2Cl)c(-c2ccccc2)n1	4.0	22.3	18.7	-1.5	2.5	x	x	x
COc1ccccc1N1CCN(C(=O)c2cccs2)CC1	-8.6	6.4	14.6	-0.4	-17.9	x	x	x
Cc1cccc(OCC(=O)N2CCC(c3ccccc3)C2)c1 (stereo unspecified)	0.8	-8.9	-2.8	0.9	46.3*	43.5	0.9	2.6
O=C(c1ccc(-c2ccccc2)cc1)N1CCN(C(=O)c2ccco2)CC1	-0.9	5.3	8.5	-3.4	71.5*	34.6	1.6	7.0
CCOc1ccccc1N1CCN(C(=O)c2cc3cc(OC)ccc3[nH]2)CC1	-2.3	2.9	-5.3	2.0	52.4*	30.3	-1.4	-13.6
COc1ccc(Cn2c(=O)c3cccnc3n(Cc3ccc([N+](=O)[O-])cc3)c2=O)cc1	12.9	23.9	-10.1	-1.7	47.2*	9.6	1.4	-1.0
Cc1onc(-c2ccccc2)c1CNS(=O)(=O)c1cccc(Br)c1	-1.3	13.3	21.1	0.4	-11.1	x	x	x
CCC(/C=C1\Oc2ccc(OC)cc2N1C)=C\c1sc2ccccc2[n+]1CCCS(=O)(=O)[O-]	9.1	41.2	x	x	-13.4	x	x	x
CC(C)Nc1nc(NCCOc2ccccc2Cl)c2sc(-c3ccccc3)cc2n1	8.7	x	x	x	51.8*	30.1	0.1	-14.8
SMILES	CXCR6 inh	CCR6 antagonist	APJ antag	APJ ag	EBI2 block	EBI2 antag conf	EBI2 agonist	bGal cs
COc1ccc(OCCNC(=O)C(c2ccccc2)c2ccccc2)cc1	-4.9	17.4	-5.8	-2.8	85.0*	52.4*	-1.5	-9.9
N#CCCCc1cn(-c2nc3ccccc3s2)nn1	-4.2	x	x	x	-5.1	x	x	x
COc1ccc(-n2nnnc2C(c2ccccc2OC(F)(F)F)N2CCN(C/C=C/c3ccccc3)CC2)cc1 (stereo unspecified)	10.9	x	x	x	90.4*	55.0*	2.2	11.9
Cc1[nH]n(-c2ccccc2)c(=O)c1/C=N/O	-0.8	-16.3	1.4	-2.8	4.0	x	x	x
Cc1cc(Cl)ccc1OCC(=O)N1CCCCC1	0.8	0.4	12.7	-8.6	8.0	x	x	x
CCOc1cccc2sc(N(CCCN(C)C)C(=O)c3ccc(S(=O)(=O)N4CCc5ccccc5C4)cc3)nc12	5.7	10.0	-34.9	8.6	2.0	x	x	x
Cc1cc(OCC(=O)N2CCN(c3ccccn3)CC2)c(C)cc1Br	-0.9	1.4	0.3	-4.1	53.1*	41.6	1.8	0.4
CN(C)c1cccc(NC(=O)C2(C)CC2(Cl)Cl)c1 (stereo unspecified)	3.1	0.8	-11.9	3.2	6.8	x	x	x
CCOC(=O)C1=C[C@@H](C(C)(C)C)N(S(=O)(=O)c2ccc(C)cc2)[C@H]1c1ccc(C#N)cc1	5.9	x	x	x	42.0*	29.9	1.1	5.8
COc1cc(/C=C(\C#N)C(=O)NC2CCCCC2C)ccc1OS(=O)(=O)c1ccc(C)cc1 (stereo unspecified)	-3.2	12.2	3.6	2.4	62.5*	68.9*	0.5	-2.9
CCOc1ccc(NC(=S)Nc2cccnc2)cc1	-0.5	-7.8	18.0	-1.3	58.0*	23.6	-1.2	-9.7
CCn1c(C)cs/c1=N\S(=O)(=O)c1ccccc1	-7.9	-14.0	5.0	-2.1	1.2	x	x	x
CC(C)(C)NC(=O)C1CCN(C(=O)c2ccc(-c3ccccc3)cc2)CC1	-6.7	10.9	4.1	-2.8	47.8*	46.7	-0.4	-16.4
COc1ccc(OCCCC(=O)N2CCN(S(=O)(=O)c3cccc(F)c3)CC2)cc1	-9.1	9.6	11.3	-3.3	57.7*	29.4	0.1	3.4
COc1cnc(-c2ccccc2)nc1Oc1cccc(C)c1C	11.3	33.8	5.8	-3.5	10.7	x	x	x
O=C(Cc1cccs1)N[C@@H]1c2ccccc2CC[C@H]1OCc1ccccc1	-0.9	20.8	x	x	-1.9	x	x	x
O=C1CN(C(=O)COC(=O)c2ccc(Cl)c(S(=O)(=O)N3CCCCC3)c2)c2ccccc2N1	-6.0	0.7	-2.3	-1.5	-2.2	x	x	x
Cc1ccc(SCc2ccc(C(=O)N3CCCC3)cc2)cc1	-10.9	17.2	9.7	-1.0	2.6	x	x	x
O=[N+]([O-])C1=CC=C2C(=NC3(CCCCC3)N2O)C1=NC1CCCCC1	6.8	14.7	-1.8	-3.2	48.1*	19.8	2.0	2.5
